From ChEMBL document CHEMBL1671735, “Genetic factors associated with elevated carbapenem resistance in KPC-producing Klebsiella pneumoniae” (2010)
In brackets after ≈: the same amount, converted by molar mass.

Columns and labels:
Format in all cases: functional
Klebsiella pneumoniae [1] = test: Antimicrobial activity against OmpK35-deficient Carbapenem-resistant Klebsiella pneumoniae isolate AIS080949 expressing KPC beta lactamase by broth microdilution method
Klebsiella pneumoniae [2] = test: Antimicrobial activity against OmpK35,OmpK36-deficient Carbapenem-resistant Klebsiella pneumoniae isolate ART2008135 expressing KPC beta lactamase by broth microdilution method
Klebsiella pneumoniae [3] = test: Antimicrobial activity against Carbapenem-resistant Klebsiella pneumoniae isolate HIP10924 expressing KPC beta lactamase by broth microdilution method
Klebsiella pneumoniae [4] = test: Antimicrobial activity against OmpK35-deficient Carbapenem-resistant Klebsiella pneumoniae isolate ART2008137 expressing KPC beta lactamase by broth microdilution method
Outline: (§1)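 The clinical K. pneumoniae isolates had been referred to CDC for susceptibility testing. bla_KPC was confirmed by PCR and subtyped by bidirectional sequencing of a 1,011-bp amplicon. Isolates were typed by PFGE of XbaI-digested DNA.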

Klebsiella pneumoniae [5] = test: Antimicrobial activity against OmpK35-deficient Carbapenem-resistant Klebsiella pneumoniae isolate AIS070446 expressing KPC beta lactamase by broth microdilution method; outline: as §1
Klebsiella pneumoniae [6] = test: Antimicrobial activity against Carbapenem-resistant Klebsiella pneumoniae isolate ART2008028 expressing KPC beta lactamase by broth microdilution method
Klebsiella pneumoniae [7] = test: Antimicrobial activity against OmpK35-deficient Carbapenem-resistant Klebsiella pneumoniae isolate ART2008142 expressing KPC beta lactamase by broth microdilution method
Klebsiella pneumoniae [8] = test: Antimicrobial activity against Carbapenem-resistant Klebsiella pneumoniae isolate ART2008024 expressing KPC beta lactamase by broth microdilution method
Klebsiella pneumoniae [9] = test: Antimicrobial activity against OmpK35-deficient Carbapenem-resistant Klebsiella pneumoniae isolate ART2008138 expressing KPC beta lactamase by broth microdilution method
Klebsiella pneumoniae [10] = test: Antimicrobial activity against OmpK35,OmpK36-deficient Carbapenem-resistant Klebsiella pneumoniae isolate ART2008027 expressing KPC beta lactamase by broth microdilution method
Klebsiella pneumoniae [11] = test: Antimicrobial activity against OmpK35-deficient Carbapenem-resistant Klebsiella pneumoniae isolate AIS081072 expressing KPC beta lactamase by broth microdilution method
Klebsiella pneumoniae [12] = test: Antimicrobial activity against OmpK35-deficient Carbapenem-resistant Klebsiella pneumoniae isolate AIS080571 expressing KPC beta lactamase by broth microdilution method
Klebsiella pneumoniae [13] = test: Antimicrobial activity against OmpK35-deficient Carbapenem-resistant Klebsiella pneumoniae isolate ART2008022 expressing KPC beta lactamase by broth microdilution method
Klebsiella pneumoniae [14] = test: Antimicrobial activity against OmpK35-deficient Carbapenem-resistant Klebsiella pneumoniae isolate ART2008226 expressing KPC beta lactamase by broth microdilution method
Klebsiella pneumoniae [15] = test: Antimicrobial activity against OmpK35-deficient Carbapenem-resistant Klebsiella pneumoniae isolate AIS081042 expressing KPC beta lactamase by broth microdilution method
Klebsiella pneumoniae [16] = test: Antimicrobial activity against OmpK35-deficient Carbapenem-resistant Klebsiella pneumoniae isolate HIP14474 expressing KPC beta lactamase by broth microdilution method
Klebsiella pneumoniae [17] = test: Antimicrobial activity against OmpK35-deficient Carbapenem-resistant Klebsiella pneumoniae isolate ART2008136 expressing KPC beta lactamase by broth microdilution method; outline: as §1
Klebsiella pneumoniae [18] = test: Antimicrobial activity against Carbapenem-resistant Klebsiella pneumoniae isolate AIS081058 expressing KPC beta lactamase by broth microdilution method
Klebsiella pneumoniae [19] = test: Antimicrobial activity against OmpK35-deficient Carbapenem-resistant Klebsiella pneumoniae isolate AIS070654 expressing KPC beta lactamase by broth microdilution method
Klebsiella pneumoniae [20] = test: Antimicrobial activity against OmpK35-deficient Carbapenem-resistant Klebsiella pneumoniae isolate HIP14358 expressing KPC beta lactamase by broth microdilution method
Klebsiella pneumoniae [21] = test: Antimicrobial activity against OmpK35-deficient Carbapenem-resistant Klebsiella pneumoniae isolate ART2008139 expressing KPC beta lactamase by broth microdilution method
Klebsiella pneumoniae [22] = test: Antimicrobial activity against Carbapenem-resistant Klebsiella pneumoniae isolate AIS080884 expressing KPC beta lactamase by broth microdilution method
Klebsiella pneumoniae [23] = test: Antimicrobial activity against OmpK35-deficient Carbapenem-resistant Klebsiella pneumoniae isolate ART2008140 expressing KPC beta lactamase by broth microdilution method
Klebsiella pneumoniae [24] = test: Antimicrobial activity against OmpK35,OmpK36-deficient Carbapenem-resistant Klebsiella pneumoniae isolate ART2008141 expressing KPC beta lactamase by broth microdilution method
Klebsiella pneumoniae [25] = test: Antimicrobial activity against OmpK35-deficient Carbapenem-resistant Klebsiella pneumoniae isolate ART2008026 expressing KPC beta lactamase by broth microdilution method
Klebsiella pneumoniae [26] = test: Antimicrobial activity against OmpK35-deficient Carbapenem-resistant Klebsiella pneumoniae isolate ART2008143 expressing KPC beta lactamase by broth microdilution method
Klebsiella pneumoniae [27] = test: Antimicrobial activity against OmpK35-deficient Carbapenem-resistant Klebsiella pneumoniae isolate AIS080792 expressing KPC beta lactamase by broth microdilution method

Structure (SMILES) | MIC (Klebsiella pneumoniae [2]) [mg/L] | MIC (Klebsiella pneumoniae [3]) [mg/L] | MIC (Klebsiella pneumoniae [4]) [mg/L] | MIC (Klebsiella pneumoniae [5]) [mg/L] | MIC (Klebsiella pneumoniae [6]) [mg/L] | MIC (Klebsiella pneumoniae [7]) [mg/L] | MIC (Klebsiella pneumoniae [8]) [mg/L] | MIC (Klebsiella pneumoniae [9]) [mg/L] | MIC (Klebsiella pneumoniae [10]) [mg/L] | MIC (Klebsiella pneumoniae [11]) [mg/L] | MIC (Klebsiella pneumoniae [12]) [mg/L] | MIC (Klebsiella pneumoniae [14]) [mg/L] | MIC (Klebsiella pneumoniae [15]) [mg/L] | MIC (Klebsiella pneumoniae [16]) [mg/L] | MIC (Klebsiella pneumoniae [17]) [mg/L] | MIC (Klebsiella pneumoniae [18]) [mg/L] | MIC (Klebsiella pneumoniae [19]) [mg/L] | MIC (Klebsiella pneumoniae [23]) [mg/L] | MIC (Klebsiella pneumoniae [24]) [mg/L] | MIC (Klebsiella pneumoniae [25]) [mg/L] | also measured
C[C@@H](O)[C@H]1C(=O)N2C(C(=O)O)=C(S[C@@H]3CN[C@H](C(=O)Nc4cccc(C(=O)O)c4)C3)[C@H](C)[C@H]12 | 1020 (≈ 2150 µM) | 4 (≈ 8.41 µM) | 16 (≈ 33.6 µM) | 4 (≈ 8.41 µM) | 8 (≈ 16.8 µM) | 8 (≈ 16.8 µM) | 128 (≈ 269 µM) | 128 (≈ 269 µM) | 1020 (≈ 2150 µM) | 8 (≈ 16.8 µM) | 256 (≈ 538 µM) | < 0.5 | 256 (≈ 538 µM) | 16 (≈ 33.6 µM) | 16 (≈ 33.6 µM) | 2 (≈ 4.21 µM) | 2 (≈ 4.21 µM) | 8 (≈ 16.8 µM) | 256 (≈ 538 µM) | 256 (≈ 538 µM) | MIC (Klebsiella pneumoniae [1]): 64 mg/L (≈ 135 µM); MIC (Klebsiella pneumoniae [13]): 32 mg/L (≈ 67.3 µM); MIC (Klebsiella pneumoniae [20]): 64 mg/L (≈ 135 µM); MIC (Klebsiella pneumoniae [21]): 16 mg/L (≈ 33.6 µM); MIC (Klebsiella pneumoniae [22]): 8 mg/L (≈ 16.8 µM); MIC (Klebsiella pneumoniae [26]): 64 mg/L (≈ 135 µM); MIC (Klebsiella pneumoniae [27]): 64 mg/L (≈ 135 µM)
C[C@@H](O)[C@H]1C(=O)N2C(C(=O)O)=C(SCCNC=N)C[C@H]12 [IMIPENEM ANHYDROUS] | 512 (≈ 1710 µM) | 4 (≈ 13.4 µM) | 4 (≈ 13.4 µM) | 4 (≈ 13.4 µM) | 4 (≈ 13.4 µM) | < 1 | 32 (≈ 107 µM) | 32 (≈ 107 µM) | 512 (≈ 1710 µM) | 2 (≈ 6.68 µM) | 128 (≈ 428 µM) | < 1 | 64 (≈ 214 µM) | 8 (≈ 26.7 µM) | 8 (≈ 26.7 µM) | 1 (≈ 3.34 µM) | 4 (≈ 13.4 µM) | 4 (≈ 13.4 µM) | 256 (≈ 855 µM) | 64 (≈ 214 µM) | MIC (Klebsiella pneumoniae [1]): 32 mg/L (≈ 107 µM); MIC (Klebsiella pneumoniae [13]): 8 mg/L (≈ 26.7 µM); MIC (Klebsiella pneumoniae [20]): 32 mg/L (≈ 107 µM); MIC (Klebsiella pneumoniae [21]): 32 mg/L (≈ 107 µM); MIC (Klebsiella pneumoniae [22]): 2 mg/L (≈ 6.68 µM); MIC (Klebsiella pneumoniae [26]): 8 mg/L (≈ 26.7 µM); MIC (Klebsiella pneumoniae [27]): 32 mg/L (≈ 107 µM)
C[C@@H](O)[C@H]1C(=O)N2C(C(=O)O)=C(S[C@@H]3CN[C@H](C(=O)N(C)C)C3)[C@H](C)[C@H]12 [MEROPENEM] | 256 (≈ 668 µM) | 4 (≈ 10.4 µM) | 8 (≈ 20.9 µM) | 4 (≈ 10.4 µM) | 8 (≈ 20.9 µM) | 4 (≈ 10.4 µM) | 64 (≈ 167 µM) | 32 (≈ 83.4 µM) | 512 (≈ 1340 µM) | 2 (≈ 5.22 µM) | 128 (≈ 334 µM) | < 0.25 | 128 (≈ 334 µM) | 8 (≈ 20.9 µM) | 8 (≈ 20.9 µM) | 4 (≈ 10.4 µM) | 1 (≈ 2.61 µM) | 2 (≈ 5.22 µM) | 256 (≈ 668 µM) | 64 (≈ 167 µM) | MIC (Klebsiella pneumoniae [27]): 32 mg/L (≈ 83.4 µM)
